Type in all cases: cell-based
The target of data set [1] is Hypoxia-inducible factor 1-alpha (Homo sapiens, UniProt Q16665). The experiment in a line: Inhibition of hypoxia-induced HIF1alpha transcriptional activity in human Hep3B cells after 24 hrs in hypoxic condition by HRE-dependent dual luciferase reporter gene assay. Put shortly:
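Hep3B cells transiently co-transfected with pGL3-HRE-luciferase and pRL-CMV vectors, incubated 24 h, then treated with compounds for 24 h under hypoxia. Luciferase activity measured […]. IC50 given as mean ± SE, n=3.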
(In general: In a reporter assay the amount or activity of a reporter protein is the signal.)

For data set [2], the system named is Hep 3B2. The experiment in a line: Cytotoxicity against human Hep3B cells assessed as reduction in cell viability after 24 hrs by MTT assay. An outline of the steps: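 Hep3B cells exposed to compounds for 24 h under normoxic conditions; viability read by MTT assay; IC50 from mean ± SE, n=3.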
Data set [3] deals with Hep 3B2. The experiment in a line: Cytotoxicity against human Hep3B cells assessed as reduction in cell viability up to 30 uM after 24 hrs in presence of 20% O2 by MTT assay. The conditions noted are these: hep 3b2, 24 h. Put shortly:
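Hep3B cells treated with the indicated concentrations (up to 30 µM) for 24 h, then viability determined by MTT assay.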
In general terms: Tetrazolium dyes change colour on reduction, which living cells bring about.

Some results are limits rather than exact numbers.

As usually defined, the IC50 is the concentration that inhibits the measured activity by half.

In the case of `C[C@H]1[C@H](C)CC[C@]2(C(=O)OCCCNc3ccc(-c4nnn[nH]4)cc3)CC[C@]3(C)C(=CC[C@@H]4[C@@]5(C)CC[C@H](O)C(C)(C)[C@@H]5CC[C@]43C)[C@H]12`, the IC50 (in data set [1]; with Hep 3B2 [2]) was above 100 µM throughout.
`C[C@H]1[C@H](C)CC[C@]2(C(=O)Nc3nnn[nH]3)CC[C@]3(C)C(=CC[C@@H]4[C@@]5(C)CC[C@H](OC(=O)C(F)(F)F)C(C)(C)[C@@H]5CC[C@]43C)[C@H]12`: the 50% inhibitory concentration (IC50) in data set [1] was 1.6 µM; in the data set with Hep 3B2 [2], 6.4 µM.
For `C[C@H]1[C@H](C)CC[C@]2(C(=O)OCCCNc3cccc(-c4nnn[nH]4)c3)CC[C@]3(C)C(=CC[C@@H]4[C@@]5(C)CC[C@H](O)C(C)(C)[C@@H]5CC[C@]43C)[C@H]12` the same measures were 13.2 µM and above 100 µM.
For `C[C@H]1[C@H](C)CC[C@]2(C(=O)OCCNc3ccc(-c4nnn[nH]4)cc3)CC[C@]3(C)C(=CC[C@@H]4[C@@]5(C)CC[C@H](O)C(C)(C)[C@@H]5CC[C@]43C)[C@H]12`, in that order: 26.2 µM and above 100 µM.
In the case of `C[C@H]1[C@H](C)CC[C@]2(C(=O)OCCNc3nnn[nH]3)CC[C@]3(C)C(=CC[C@@H]4[C@@]5(C)CC[C@H](O)C(C)(C)[C@@H]5CC[C@]43C)[C@H]12`, the IC50 in data set [1] is 8.5 µM; in the data set with Hep 3B2 [2], above 100 µM.
For `C[C@H]1[C@H](C)CC[C@]2(C(=O)OCCNc3ccccc3-c3nnn[nH]3)CC[C@]3(C)C(=CC[C@@H]4[C@@]5(C)CC[C@H](O)C(C)(C)[C@@H]5CC[C@]43C)[C@H]12`, in that order: above 100 µM and above 100 µM.
As to `C[C@H]1[C@H](C)CC[C@]2(C(=O)OCCCNc3ccccc3-c3nnn[nH]3)CC[C@]3(C)C(=CC[C@@H]4[C@@]5(C)CCC(=O)C(C)(C)[C@@H]5CC[C@]43C)[C@H]12`, the IC50 (in data set [1]; in the data set with Hep 3B2 [2]) was above 100 µM throughout.
For the compound `CCCC(=O)O[C@H]1CC[C@]2(C)[C@H]3CC=C4[C@@H]5[C@@H](C)[C@H](C)CC[C@]5(C(=O)Nc5nnn[nH]5)CC[C@@]4(C)[C@]3(C)CC[C@H]2C1(C)C`, the IC50 in data set [1] was determined as 1.4 µM; with Hep 3B2 [2] it was 4.7 µM.
`C[C@H]1[C@H](C)CC[C@]2(C(=O)OCn3ncn(-c4ccccc4)c3=O)CC[C@]3(C)C(=CC[C@@H]4[C@@]5(C)CC[C@H](O)C(C)(C)[C@@H]5CC[C@]43C)[C@H]12`: the IC50 is 36.9 µM in data set [1] and above 100 µM in the data set on Hep 3B2 [2].
On to `C[C@H]1[C@H](C)CC[C@]2(C(=O)O)CC[C@]3(C)C(=CC[C@@H]4[C@@]5(C)CC[C@H](O)C(C)(C)[C@@H]5CC[C@]43C)[C@H]12` [URSOLIC ACID], for which the IC50 in data set [1] was above 100 µM.
Turning to `C[C@H]1[C@H](C)CC[C@]2(C(=O)OCCCn3nnnc3-c3ccc(Cl)cc3)CC[C@]3(C)C(=CC[C@@H]4[C@@]5(C)CC[C@H](O)C(C)(C)[C@@H]5CC[C@]43C)[C@H]12`, the IC50 is 7.5 µM in data set [1] and above 100 µM with Hep 3B2 [2].
For `C[C@H]1[C@H](C)CC[C@]2(C(=O)OCCCNc3ccc(-c4nnn[nH]4)cc3)CC[C@]3(C)C(=CC[C@@H]4[C@@]5(C)CCC(=O)C(C)(C)[C@@H]5CC[C@]43C)[C@H]12` the same measures were above 100 µM and above 100 µM.
For `C[C@H]1[C@H](C)CC[C@]2(C(=O)OCCNc3ccc(-c4nnn[nH]4)cc3)CC[C@]3(C)C(=CC[C@@H]4[C@@]5(C)CCC(=O)C(C)(C)[C@@H]5CC[C@]43C)[C@H]12`, in that order: 18.1 µM and above 100 µM.
For `C[C@H]1[C@H](C)CC[C@]2(C(=O)OCCn3nnnc3-c3ccccc3)CC[C@]3(C)C(=CC[C@@H]4[C@@]5(C)CC[C@H](O)C(C)(C)[C@@H]5CC[C@]43C)[C@H]12`, in that order: 18.1 µM and above 100 µM.
As to `C[C@H]1[C@H](C)CC[C@]2(C(=O)OCCCNc3ccccc3-c3nnn[nH]3)CC[C@]3(C)C(=CC[C@@H]4[C@@]5(C)CC[C@H](O)C(C)(C)[C@@H]5CC[C@]43C)[C@H]12`, the concentration for half-maximal inhibition (IC50) (in data set [1]; with Hep 3B2 [2]) was above 100 µM each time.
On to `C[C@H]1[C@H](C)CC[C@]2(C(=O)O)CC[C@]3(C)C(=CC[C@@H]4[C@@]5(C)CC(=C\c6ccc(Cl)cc6)/C(=N\NC(=N)N)C(C)(C)[C@@H]5CC[C@]43C)[C@H]12`, for which the 50% inhibitory concentration (IC50) was 4 µM in data set [1] and above 100 µM with Hep 3B2 [2].
For `C[C@H]1[C@H](C)CC[C@]2(C(=O)Nc3nnn[nH]3)CC[C@]3(C)C(=CC[C@@H]4[C@@]5(C)CC[C@H](O)C(C)(C)[C@@H]5CC[C@]43C)[C@H]12` the same measures were 13.3 µM and above 100 µM.
For `C[C@H]1[C@H](C)CC[C@]2(C(=O)OCCNc3cccc(-c4nnn[nH]4)c3)CC[C@]3(C)C(=CC[C@@H]4[C@@]5(C)CC[C@H](O)C(C)(C)[C@@H]5CC[C@]43C)[C@H]12` the same measures were 8.9 µM and above 100 µM.
For `C[C@H]1[C@H](C)CC[C@]2(C(=O)Nc3nnn[nH]3)CC[C@]3(C)C(=CC[C@@H]4[C@@]5(C)CC[C@H](OC(=O)c6ccccc6)C(C)(C)[C@@H]5CC[C@]43C)[C@H]12`, in that order: 0.8 µM and 18.5 µM.
As to `C[C@H]1[C@H](C)CC[C@]2(C(=O)OCCCNc3nnn[nH]3)CC[C@]3(C)C(=CC[C@@H]4[C@@]5(C)CC[C@H](O)C(C)(C)[C@@H]5CC[C@]43C)[C@H]12`, the results for the concentration for half-maximal inhibition (IC50) (in data set [1]; in the data set with Hep 3B2 [2]) were 10.3 µM and above 100 µM, respectively.
Regarding `COc1ccc(-c2nnnn2CCCOC(=O)[C@]23CC[C@@H](C)[C@H](C)[C@H]2C2=CC[C@@H]4[C@@]5(C)CC[C@H](O)C(C)(C)[C@@H]5CC[C@@]4(C)[C@]2(C)CC3)cc1`, the IC50 was 27.4 µM in data set [1] and above 100 µM with Hep 3B2 [2].
For `C[C@H]1[C@H](C)CC[C@]2(C(=O)OCCNc3ccccc3-c3nnn[nH]3)CC[C@]3(C)C(=CC[C@@H]4[C@@]5(C)CCC(=O)C(C)(C)[C@@H]5CC[C@]43C)[C@H]12` the same measures were above 100 µM and above 100 µM.
Regarding `C[C@H]1[C@H](C)CC[C@]2(C(=O)Nc3nnn[nH]3)CC[C@]3(C)C(=CC[C@@H]4[C@@]5(C)CCC(=O)C(C)(C)[C@@H]5CC[C@]43C)[C@H]12`, the IC50 in data set [1] is 18.1 µM; in the data set with Hep 3B2 [2], above 100 µM.
On to `CC(=O)O[C@H]1CC[C@]2(C)[C@H]3CC=C4[C@@H]5[C@@H](C)[C@H](C)CC[C@]5(C(=O)Nc5nnn[nH]5)CC[C@@]4(C)[C@]3(C)CC[C@H]2C1(C)C`, for which, in data set [1], it took 4.7 µM to reach half-maximal inhibition (IC50) and the inhibition entry was “Dose-dependent effect”. For the same compound, the IC50 in the data set with Hep 3B2 [2] was above 100 µM. The Activity result in the data set on Hep 3B2 [3] is listed as “Non-Toxic”.
Turning to `C[C@H]1[C@H](C)CC[C@]2(C(=O)OCCCn3nnnc3-c3ccccc3)CC[C@]3(C)C(=CC[C@@H]4[C@@]5(C)CC[C@H](O)C(C)(C)[C@@H]5CC[C@]43C)[C@H]12`, the IC50 in data set [1] is 40 µM; in the data set on Hep 3B2 [2], above 100 µM.
For `C[C@H]1[C@H](C)CC[C@]2(C(=O)OCCNc3cccc(-c4nnn[nH]4)c3)CC[C@]3(C)C(=CC[C@@H]4[C@@]5(C)CCC(=O)C(C)(C)[C@@H]5CC[C@]43C)[C@H]12`, in that order: above 100 µM and above 100 µM.
On to `COc1ccc(-c2nnnn2CCOC(=O)[C@]23CC[C@@H](C)[C@H](C)[C@H]2C2=CC[C@@H]4[C@@]5(C)CC[C@H](O)C(C)(C)[C@@H]5CC[C@@]4(C)[C@]2(C)CC3)cc1`, for which the half-maximal inhibitory concentration (IC50) (in data set [1]; in the data set with Hep 3B2 [2]) was above 100 µM in each case.
Regarding `C[C@H]1[C@H](C)CC[C@]2(C(=O)OCCCn3nnnc3-c3ccc4c(c3)OCO4)CC[C@]3(C)C(=CC[C@@H]4[C@@]5(C)CC[C@H](O)C(C)(C)[C@@H]5CC[C@]43C)[C@H]12`, the 50% inhibitory concentration (IC50) was 83 µM in data set [1] and above 100 µM in the data set on Hep 3B2 [2].
As for `C[C@H]1[C@H](C)CC[C@]2(C(=O)Nc3nnn[nH]3)CC[C@]3(C)C(=CC[C@@H]4[C@@]5(C)CC/C(=N\Nc6ccccc6)C(C)(C)[C@@H]5CC[C@]43C)[C@H]12`, the figures for the half-maximal inhibitory concentration (IC50) (in data set [1]; in the data set on Hep 3B2 [2]) were 2.2 µM and 11.9 µM, respectively.
For `C[C@H]1[C@H](C)CC[C@]2(C(=O)OCCCNc3cccc(-c4nnn[nH]4)c3)CC[C@]3(C)C(=CC[C@@H]4[C@@]5(C)CCC(=O)C(C)(C)[C@@H]5CC[C@]43C)[C@H]12` the same measures were above 100 µM and above 100 µM.
Consider `C[C@H]1[C@H](C)CC[C@]2(C(=O)OCCNc3nnn[nH]3)CC[C@]3(C)C(=CC[C@@H]4[C@@]5(C)CCC(=O)C(C)(C)[C@@H]5CC[C@]43C)[C@H]12`, for which the half-maximal inhibitory concentration (IC50) in data set [1] is 14.2 µM; with Hep 3B2 [2], above 100 µM.
As to `C[C@H]1[C@H](C)CC[C@]2(C(=O)OCCn3nnnc3-c3ccc4c(c3)OCO4)CC[C@]3(C)C(=CC[C@@H]4[C@@]5(C)CC[C@H](O)C(C)(C)[C@@H]5CC[C@]43C)[C@H]12`, the IC50 (in data set [1]; in the data set with Hep 3B2 [2]) was above 100 µM in each case.
With `C[C@H]1[C@H](C)CC[C@]2(C(=O)OCCn3nnnc3-c3ccc(Cl)cc3)CC[C@]3(C)C(=CC[C@@H]4[C@@]5(C)CC[C@H](O)C(C)(C)[C@@H]5CC[C@]43C)[C@H]12`, the IC50 in data set [1] was 76.4 µM; in the data set with Hep 3B2 [2], above 100 µM.
For `C[C@H]1[C@H](C)CC[C@]2(C(=O)OCCCNc3nnn[nH]3)CC[C@]3(C)C(=CC[C@@H]4[C@@]5(C)CCC(=O)C(C)(C)[C@@H]5CC[C@]43C)[C@H]12`, in that order: 16.7 µM and above 100 µM.

The values above are taken from ChEMBL document CHEMBL4392861, “Synthesis and evaluation of the HIF-1α inhibitory activities of novel ursolic acid tetrazole derivatives” (Bioorg Med Chem Lett, 2019).
